Assay results taken from ChEMBL document CHEMBL1127647, “Synthesis and antiviral activities of 8-alkynyl-, 8-alkenyl-, and 8-alkyl-2'-deoxyadenosine analogues” (1994).
≈ marks a conversion by molar mass, not a printed value.

Key:
Type in all cases: functional
HEL [1] = assay: Minimum inhibitory concentration to reduce cytopathicity by 50% in proliferation of human embryonic lung cells (HEL)
Outline: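 Host cell toxicity is read as the compound concentration that reduces HEL cell proliferation by 50%.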

[2] = tested on: Respiratory syncytial virus; assay: Minimum inhibitory concentration required for antiviral activity to reduce Respiratory syncytial virus (RSV) (Long) induced cytopathicity in human carcinoma cells (HeLa)
Outline: (§1)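 Endpoint is the compound concentration that reduces virus-induced cytopathicity in the host cell monolayer by 50%.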

MDCK [3] = assay: Minimum inhibitory concentration required for antiviral activity to reduce Influenza A virus (Ishikawa) induced cytopathicity in Madin-Darby canine kidney cells (MDCK); conditions: Canis lupus familiaris; outline: as §1
HEL [4] = assay: Minimum inhibitory concentration required for antiviral activity to reduce TK Varicella Zoster virus (VZV) (07/1) induced cytopathicity in human embryonic lung cells (HEL)
MDCK [5] = assay: Minimum inhibitory concentration required for antiviral activity to reduce influenza B virus (Singapore) induced cytopathicity in Madin-Darby canine kidney cells (MDCK); conditions: Canis lupus familiaris; outline: as §1
MDCK [6] = assay: Minimum inhibitory concentration to reduce cytopathicity by 50% in morphology of Madin-Darby canine kidney cells (MDCK); conditions: Canis lupus familiaris
Vaccinia virus = assay: Minimum inhibitory concentration required for antiviral activity to reduce Vaccinia virus (VV) induced cytopathicity in human embryonic skin-muscle cells (ESM); conditions: Orthopoxvirus vaccinia; outline: as §1
HEL [7] = assay: Minimum inhibitory concentration required for antiviral activity to reduce Varicella Zoster virus (VZV) (Oka) induced cytopathicity in human embryonic lung cells (HEL)
ESM = assay: Minimum inhibitory concentration to reduce cytopathicity by 50% in morphology of human embryonic skin-muscle cells (ESM)
HeLa = assay: Minimum inhibitory concentration to reduce cytopathicity by 50% in morphology of human carcinoma cells (HeLa)
Outline: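 Cytotoxicity endpoint is the minimum compound concentration that causes a microscopically detectable alteration of normal host cell morphology.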

HEL [8] = assay: Minimum inhibitory concentration required for antiviral activity to reduce Cytomegalovirus (CMV) (Davis) induced cytopathicity in human embryonic lung cells (HEL); outline: as §1
Human alphaherpesvirus 1 = assay: Minimum inhibitory concentration required for antiviral activity to reduce TK-HSV-1 (B2006) induced cytopathicity in human embryonic skin-muscle cells (ESM); outline: as §1
HEL [9] = assay: Minimum inhibitory concentration required for antiviral activity to reduce Cytomegalovirus (CMV) (AD-169) induced cytopathicity in human embryonic lung cells (HEL); outline: as §1
[10] = tested on: Vesicular stomatitis virus; assay: Minimum inhibitory concentration required for antiviral activity to reduce Vesicular stomatitis virus (VSV) induced cytopathicity in human embryonic skin-muscle cells (ESM); outline: as §1

| SMILES | MIC (HEL [1]) [µg/mL] | MIC [2] [µg/mL] | MIC (MDCK [3]) [µg/mL] | MIC (HEL [4]) [µg/mL] | MIC (MDCK [5]) [µg/mL] | MIC (MDCK [6]) [µg/mL] | MIC (Vaccinia virus) [µg/mL] | MIC (HEL [7]) [µg/mL] | MIC (ESM) [µg/mL] | MIC (HeLa) [µg/mL] | MIC (HEL [8]) [µg/mL] | MIC (Human alphaherpesvirus 1) [µg/mL] | MIC (HEL [9]) [µg/mL] | MIC [10] [µg/mL] |
| --- | --- | --- | --- | --- | --- | --- | --- | --- | --- | --- | --- | --- | --- | --- |
| C/C=C\c1nc2c(N)ncnc2n1[C@H]1C[C@H](O)[C@@H](CO)O1 | > 50 | > 200 | > 200 | > 50 | > 200 | > 200 | > 100 | > 50 | ≥ 100 | > 200 | > 50 | > 100 | > 50 | > 100 |
| Nc1nc2c(ncn2COCCO)c(=O)[nH]1 [ACYCLOVIR] | > 200 |  |  |  |  |  | > 400 |  | > 400 |  | 50 (≈ 222 µM) | 100 (≈ 444 µM) | 35 (≈ 155 µM) | > 400 |
| CCCCCC#Cc1nc2c(N)ncnc2n1[C@H]1C[C@H](O)[C@@H](CO)O1 | 6 (≈ 17.4 µM) | 30 (≈ 86.9 µM) | > 100 | 8 (≈ 23.2 µM) | 100 (≈ 290 µM) | 100 (≈ 290 µM) | 7 (≈ 20.3 µM) | 15 (≈ 43.4 µM) | > 200 | 100 (≈ 290 µM) | 7 (≈ 20.3 µM) | > 100 | 2 (≈ 5.79 µM) | 20 (≈ 57.9 µM) |
| CCCCCCCc1nc2c(N)ncnc2n1[C@H]1C[C@H](O)[C@@H](CO)O1 | 13 (≈ 37.2 µM) | 20 (≈ 57.2 µM) | 20 (≈ 57.2 µM) | 6 (≈ 17.2 µM) | > 100 | 100 (≈ 286 µM) | 20 (≈ 57.2 µM) | 10 (≈ 28.6 µM) | > 100 | 100 (≈ 286 µM) | 4 (≈ 11.4 µM) | > 40 | 4 (≈ 11.4 µM) | > 40 |
| CCCc1nc2c(N)ncnc2n1[C@H]1C[C@H](O)[C@@H](CO)O1 | 170 (≈ 580 µM) | > 200 | > 200 | 7 (≈ 23.9 µM) | > 200 | > 200 | 70 (≈ 239 µM) | 20 (≈ 68.2 µM) | > 400 | > 200 | 20 (≈ 68.2 µM) | > 300 | 20 (≈ 68.2 µM) | 400 (≈ 1360 µM) |
| CC#Cc1nc2c(N)ncnc2n1[C@H]1C[C@H](O)[C@@H](CO)O1 | 40 (≈ 138 µM) | > 200 | > 200 | 40 (≈ 138 µM) | > 200 | > 200 | 300 (≈ 1040 µM) | 40 (≈ 138 µM) | > 400 | > 200 | 20 (≈ 69.1 µM) | 150 (≈ 519 µM) | 20 (≈ 69.1 µM) | 150 (≈ 519 µM) |
| O=c1[nH]c(=O)n([C@H]2C[C@H](O)[C@@H](CO)O2)cc1/C=C/Br [BRIVUDINE] | > 200 |  |  | > 10 |  |  | 2 (≈ 6 µM) | 0.004 (≈ 0.012 µM) | > 400 |  | 70 (≈ 210 µM) | > 200 | 70 (≈ 210 µM) | > 400 |
